Reference: PMC5900894 (Chemmedchem, 2018)

Tests used:
[1] = DOSY NMR diffusion coefficient / aggregation; assay type: physicochemical; details: FP7 500 μM alone, 310 K, 10 % DMSO in PBS 100 mM pH 5.5
Method in brief: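 Test glycolipid was diluted from a 50 mM DMSO stock into 100 mM PBS pH 5.5 (final DMSO 10 %) and examined at 500 μM by DOSY NMR. Spectra were recorded on the glycolipid alone, then after stepwise peptide additions up to [peptide]/[glycolipid] molar ratios of 0.06 or 0.1. Peptides came from 20 mM DMSO stocks.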

[2] = tested on: human peripheral blood mononuclear cells; assay: IL‐1β production in LPS‐stimulated human PBMCs; assay type: cell-based; details: pre‐incubated 30 min, LPS 100 ng mL^−1, overnight; tested 0.1, 1, 5, 10 μM
Method in brief: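 PBMCs came from buffy coats diluted 1:1 in PBS and separated by density gradient centrifugation. Cells were washed, checked for viability with 0.1 % trypan blue, and resuspended in RPMI 1640 with 10 % FBS, penicillin and streptomycin in U-bottom wells. Test glycolipid alone or its 1:1 mix with peptide (0.1, 1, 5, 10 μM) was added 30 min before smooth LPS (100 ng mL⁻¹). IL-1β release was the read-out.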

SMILES: CCCCCCCCCCCCCC(=O)N[C@H]1[C@@H](OP(=O)(O)O)O[C@H](CO)[C@@H](OP(=O)(O)O)[C@@H]1OC(=O)CCCCCCCCCCCCC [FP7]
- D (diffusion coefficient of FP7) [1]: 6.31×10^−11 m^2 s^−1
- concentration halving the amount of IL‐1β released [2]: 5 µM
